Results reported in article PMC7661742 (Molecular cancer therapeutics, 2020).

Experiments:
CDK6 = CDK6 (Homo sapiens, UniProt Q00534); assay: SelectScreen Kinase Profiling, CDK6; type: biochemical
Outline: (§1)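 Kinases were run in a commercial kinase profiling service. Single-point tests used 1 μM test compound at the ATP concentration specified per kinase. IC50 curves started at 20 μM, followed by 10 subsequent […] dilution steps.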

B16-F10 cells = assay: Viability assay, B16-F10; type: cell-based, mouse
Outline: (§2)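 Mouse tumour cells were plated in 96-well plates with CDK8/19 inhibitor over a concentration range, with 72 h or 120 h timing depending on the growth of each line. Cells were held at 37°C, humidified, 5% CO2. Viability was read by CellTiter-Glo luminescence or AlamarBlue, and curves were fitted by iterative sigmoidal analysis.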

EMT6 tumors = assay: In vivo efficacy, EMT6 murine mammary carcinoma model; set-up: species or system mouse; conditions: BI-1347 monotherapy
MC-38 cells = assay: Viability assay, MC-38; type: cell-based, mouse
Outline: as §2

[1] = test system: primary leukemia cells from chronic lymphocytic leukemia patients; assay: CD20-mediated ADCC with rituximab on primary CLL cells; type: cell-based, human
Outline: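 Primary CLL cells and autologous PBMCs from patients were cultured 48 h with rituximab (10 μg/ml) plus CDK8/19 inhibitor or vehicle. Leukemia-cell depletion was counted by flow cytometry against PKH26 reference microbeads and normalised to the mean of DMSO controls (n=5). The no-NK arm used CLL cells pretreated 48 h with vehicle or inhibitor, then 4 h with vehicle or rituximab. Cell death was read by flow cytometry (n=4).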

MC38 tumors = assay: In vivo efficacy, MC-38 murine syngeneic colon adenocarcinoma model; set-up: species or system mouse; conditions: BI-1347 10 mg/kg daily oral; anti-PD-1 10 mg/kg i.p. twice weekly
Outline: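 Female C57BL/6N mice were implanted subcutaneously with 100 thousand MC38 cells and randomized by body weight on day 3, 5 mice per group. The anti-PD-1 was rat IgG2a anti-mouse PD-1 (RMP1–14). Readouts were response and TGI at day 20 and complete responses at study end. Groups were compared by one-tailed, non-adjusted Mann Whitney test.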

CDK2 = CDK2 (Homo sapiens, UniProt P24941); assay: SelectScreen Kinase Profiling, CDK2; type: biochemical
Outline: as §1

EMT6 cells = assay: Viability assay, EMT6; type: cell-based, mouse
Outline: as §2

[2] = test system: STAT1^S727 phosphorylation; type: in vivo, mouse; conditions: daily oral dose of 10 mg/kg, for at least 6 h
Mouse pharmacokinetics = type: in vivo; conditions: mice
Outline: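 C57BL/6 mice (n=3 per group) were given test compound orally at 25 mg/kg or intravenously at 1 mg/kg. Plasma concentrations were measured by LC-MS at set time points after dosing.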

CDK7 = CDK7 (Homo sapiens, UniProt P50613); assay: SelectScreen Kinase Profiling, CDK7; type: biochemical
Outline: as §1

B16-F10-luc2 melanoma = assay: In vivo efficacy, B16-F10-luc2 syngeneic melanoma model; conditions: 10 mg/kg daily oral
Outline: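 Female C57BL/6N mice received 100 thousand B16-F10-luc2 cells intravenously. They were randomized by body weight on day 5, 10 mice per group, then dosed orally once daily. Tumor burden was read as average radiance by luciferase in vivo imaging, alongside survival and body weight. TGI = [1-((treated(final) – treated(Day1))/(control(final) – control(Day1)))] * 100%.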

CDK9 = CDK9 (Homo sapiens, UniProt P50750); assay: SelectScreen Kinase Profiling, CDK9; type: biochemical
Outline: as §1

CDK19 = CDK19 (Homo sapiens, UniProt Q9BWU1); assay: SelectScreen Kinase Profiling, CDK19; type: biochemical
Outline: as §1

CDK1 = CDK1 (Homo sapiens, UniProt P06493); assay: SelectScreen Kinase Profiling, CDK1; type: biochemical
Outline: as §1

CDK4 = CDK4 (Homo sapiens, UniProt P11802); assay: SelectScreen Kinase Profiling, CDK4; type: biochemical
Outline: as §1

[3] = test system: perforin secretion from NK92MI cells; assay: Perforin release assay; type: cell-based, human; conditions: 24 h, ELISA
Outline: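 NK92MI cells were seeded at 40.000 cells/well with test compound over a concentration range and held 24 h at 37°C, humidified, 5% CO2. IL-15 (50 ng/ml) served as positive control. Secreted perforin in supernatants was quantified by ELISA.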

[4] = test system: granzyme B-positive murine spleen-derived NK cells; assay: Modulation of granzyme B in mouse splenocytes; type: cell-based; conditions: murine spleen-derived NK cells activated with IL-15 in vitro; 150 nmol/l, 44 h
Outline: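 Cells received 2.5 ng/ml IL-15, 150 nmol/l test compound, or both, for 44 h at 37°C and 5% CO2. Protein transport inhibitor was present for the last 4 h. Cells were stained for CD3ε, NK1.1 and intracellular granzyme B after fix/perm and gated viable CD3−NK1.1+GZMB+ (3–6 mice per group).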

Metabolic stability = type: in vitro ADME; conditions: compared with Compound 2
Outline: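 Test compound was incubated with cryopreserved hepatocytes, and compound depletion was quantified over 240 min by LC/MS/MS. In vivo hepatic clearance was predicted from depletion using the well-stirred model.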

Sequence of CDK4 (P11802 whole entry): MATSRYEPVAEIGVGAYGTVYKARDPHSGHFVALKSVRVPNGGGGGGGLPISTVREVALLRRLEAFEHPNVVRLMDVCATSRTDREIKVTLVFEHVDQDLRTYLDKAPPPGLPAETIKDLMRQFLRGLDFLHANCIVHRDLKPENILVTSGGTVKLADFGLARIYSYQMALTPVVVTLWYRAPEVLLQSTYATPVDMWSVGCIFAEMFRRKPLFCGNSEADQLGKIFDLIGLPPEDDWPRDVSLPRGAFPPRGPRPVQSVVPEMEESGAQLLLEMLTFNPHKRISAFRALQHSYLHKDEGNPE
Sequence of CDK4 (P24385 whole entry partner): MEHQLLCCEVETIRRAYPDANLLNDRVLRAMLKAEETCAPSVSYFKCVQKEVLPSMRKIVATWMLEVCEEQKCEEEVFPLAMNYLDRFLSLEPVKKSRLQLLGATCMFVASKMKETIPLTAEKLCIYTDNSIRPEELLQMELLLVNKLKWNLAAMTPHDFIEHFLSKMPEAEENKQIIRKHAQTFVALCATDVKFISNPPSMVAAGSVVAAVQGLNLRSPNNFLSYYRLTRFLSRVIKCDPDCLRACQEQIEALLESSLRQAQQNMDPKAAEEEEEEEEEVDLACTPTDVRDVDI
Sequence of CDK9 (P50750 whole entry): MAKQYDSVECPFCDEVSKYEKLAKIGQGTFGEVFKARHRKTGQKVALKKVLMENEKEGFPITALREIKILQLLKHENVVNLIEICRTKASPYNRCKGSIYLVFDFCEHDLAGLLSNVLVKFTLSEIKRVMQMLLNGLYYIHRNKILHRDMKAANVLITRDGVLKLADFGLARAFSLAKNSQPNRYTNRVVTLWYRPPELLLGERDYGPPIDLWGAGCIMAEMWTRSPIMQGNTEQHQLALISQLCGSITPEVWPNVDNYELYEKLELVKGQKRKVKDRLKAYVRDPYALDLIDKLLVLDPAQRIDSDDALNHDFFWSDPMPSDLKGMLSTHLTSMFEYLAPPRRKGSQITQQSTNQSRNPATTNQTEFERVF
Sequence of CDK9 (O60563 whole entry partner): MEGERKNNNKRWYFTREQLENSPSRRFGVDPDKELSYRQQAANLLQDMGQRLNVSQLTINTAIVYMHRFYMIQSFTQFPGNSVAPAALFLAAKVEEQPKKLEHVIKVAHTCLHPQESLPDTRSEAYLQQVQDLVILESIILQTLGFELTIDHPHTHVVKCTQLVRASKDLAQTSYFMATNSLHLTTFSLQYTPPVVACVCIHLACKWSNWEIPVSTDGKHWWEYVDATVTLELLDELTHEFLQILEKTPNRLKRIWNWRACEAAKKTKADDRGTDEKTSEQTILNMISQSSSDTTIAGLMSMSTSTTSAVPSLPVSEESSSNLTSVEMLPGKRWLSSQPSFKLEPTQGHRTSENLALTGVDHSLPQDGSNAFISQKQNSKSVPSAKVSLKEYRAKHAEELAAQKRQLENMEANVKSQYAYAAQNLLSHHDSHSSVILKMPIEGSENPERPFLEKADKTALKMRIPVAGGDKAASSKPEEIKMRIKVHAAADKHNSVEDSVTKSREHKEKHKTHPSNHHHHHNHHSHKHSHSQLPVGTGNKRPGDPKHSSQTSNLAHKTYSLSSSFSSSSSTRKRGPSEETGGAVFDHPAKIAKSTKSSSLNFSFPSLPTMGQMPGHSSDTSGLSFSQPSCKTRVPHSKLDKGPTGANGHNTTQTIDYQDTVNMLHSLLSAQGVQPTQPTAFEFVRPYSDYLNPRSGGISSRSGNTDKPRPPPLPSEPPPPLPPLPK
Sequence of CDK6 (Q00534 whole entry): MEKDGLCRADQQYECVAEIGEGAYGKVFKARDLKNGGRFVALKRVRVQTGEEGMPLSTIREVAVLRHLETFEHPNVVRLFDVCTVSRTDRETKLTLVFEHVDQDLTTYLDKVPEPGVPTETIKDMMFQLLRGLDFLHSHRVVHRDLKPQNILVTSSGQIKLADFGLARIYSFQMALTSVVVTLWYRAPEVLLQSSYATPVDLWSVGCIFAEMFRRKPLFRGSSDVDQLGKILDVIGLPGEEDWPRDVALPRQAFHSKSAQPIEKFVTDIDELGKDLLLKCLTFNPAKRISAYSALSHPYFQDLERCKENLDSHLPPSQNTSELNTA
Sequence of CDK6 (P24385 whole entry partner): as the sequence (P24385 whole entry partner) above
Sequence of CDK1 (P06493 whole entry): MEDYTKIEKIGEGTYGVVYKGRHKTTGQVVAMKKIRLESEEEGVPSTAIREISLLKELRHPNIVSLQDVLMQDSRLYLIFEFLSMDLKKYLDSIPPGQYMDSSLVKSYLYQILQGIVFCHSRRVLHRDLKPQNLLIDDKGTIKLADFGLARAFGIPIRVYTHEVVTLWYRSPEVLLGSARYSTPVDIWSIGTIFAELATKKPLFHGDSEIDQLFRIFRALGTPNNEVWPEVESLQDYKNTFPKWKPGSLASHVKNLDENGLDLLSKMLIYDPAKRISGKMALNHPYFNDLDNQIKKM
Sequence of CDK1 (P14635 whole entry partner): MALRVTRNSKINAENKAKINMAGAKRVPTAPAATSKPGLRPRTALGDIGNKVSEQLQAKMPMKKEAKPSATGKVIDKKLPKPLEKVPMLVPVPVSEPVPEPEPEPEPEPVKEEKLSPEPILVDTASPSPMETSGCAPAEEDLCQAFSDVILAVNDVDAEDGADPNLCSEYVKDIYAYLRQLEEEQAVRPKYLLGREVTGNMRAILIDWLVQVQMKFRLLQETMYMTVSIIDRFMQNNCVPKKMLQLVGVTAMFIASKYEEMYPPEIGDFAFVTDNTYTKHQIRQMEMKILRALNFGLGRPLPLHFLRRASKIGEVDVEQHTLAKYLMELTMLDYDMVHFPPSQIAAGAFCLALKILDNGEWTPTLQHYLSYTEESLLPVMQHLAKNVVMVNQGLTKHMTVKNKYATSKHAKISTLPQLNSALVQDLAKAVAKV
Sequence of CDK7 (P50613 whole entry): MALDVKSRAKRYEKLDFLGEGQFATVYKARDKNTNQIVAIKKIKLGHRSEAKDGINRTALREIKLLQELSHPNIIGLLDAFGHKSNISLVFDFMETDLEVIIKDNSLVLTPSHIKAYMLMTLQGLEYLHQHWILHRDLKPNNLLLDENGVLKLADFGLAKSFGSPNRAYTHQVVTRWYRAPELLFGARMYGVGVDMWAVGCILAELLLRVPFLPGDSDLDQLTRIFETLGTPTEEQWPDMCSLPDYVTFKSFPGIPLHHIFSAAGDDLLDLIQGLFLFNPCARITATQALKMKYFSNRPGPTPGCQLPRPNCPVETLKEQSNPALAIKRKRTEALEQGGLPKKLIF
Sequence of CDK7 (P51946 whole entry partner): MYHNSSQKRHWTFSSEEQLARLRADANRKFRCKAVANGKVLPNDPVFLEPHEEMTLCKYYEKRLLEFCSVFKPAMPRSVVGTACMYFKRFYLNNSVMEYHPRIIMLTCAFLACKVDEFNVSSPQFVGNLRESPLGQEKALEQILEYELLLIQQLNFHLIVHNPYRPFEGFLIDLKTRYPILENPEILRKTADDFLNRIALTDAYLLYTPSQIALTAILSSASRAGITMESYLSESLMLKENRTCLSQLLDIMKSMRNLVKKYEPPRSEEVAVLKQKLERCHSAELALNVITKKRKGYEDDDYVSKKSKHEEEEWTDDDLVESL
Sequence of CDK7 (P51948 whole entry partner): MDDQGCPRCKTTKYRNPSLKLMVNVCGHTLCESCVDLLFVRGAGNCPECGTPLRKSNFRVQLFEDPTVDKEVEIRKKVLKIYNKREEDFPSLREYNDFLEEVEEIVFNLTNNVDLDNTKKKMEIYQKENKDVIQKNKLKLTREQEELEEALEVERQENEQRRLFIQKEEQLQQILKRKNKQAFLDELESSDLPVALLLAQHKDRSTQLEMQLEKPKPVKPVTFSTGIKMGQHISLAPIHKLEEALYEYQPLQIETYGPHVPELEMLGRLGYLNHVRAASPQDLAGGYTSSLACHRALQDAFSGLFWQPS
Sequence of CDK19 (Q9BWU1 whole entry): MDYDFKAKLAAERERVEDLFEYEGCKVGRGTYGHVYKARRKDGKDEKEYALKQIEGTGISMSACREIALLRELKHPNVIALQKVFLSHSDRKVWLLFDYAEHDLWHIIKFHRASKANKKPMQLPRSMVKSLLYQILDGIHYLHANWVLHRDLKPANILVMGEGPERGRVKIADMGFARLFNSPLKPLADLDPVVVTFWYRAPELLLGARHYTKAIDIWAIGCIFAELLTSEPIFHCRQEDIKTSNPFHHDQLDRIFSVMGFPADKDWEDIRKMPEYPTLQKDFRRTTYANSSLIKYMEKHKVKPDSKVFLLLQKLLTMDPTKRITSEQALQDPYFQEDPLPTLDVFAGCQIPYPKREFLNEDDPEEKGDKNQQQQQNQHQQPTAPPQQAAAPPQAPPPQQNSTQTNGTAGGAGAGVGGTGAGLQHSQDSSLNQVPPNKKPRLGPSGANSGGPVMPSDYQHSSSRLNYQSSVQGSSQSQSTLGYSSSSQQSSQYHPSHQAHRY

SMILES: CN(C)C(=O)Cn1cc(-c2ccc(-c3cncc4ccccc34)cc2)cn1 [BI-1347]
- inhibition of CDK6 (CDK6): no inhibition
- in vitro sensitivity (B16-F10 cells): resistant
- median survival (EMT6 tumors; 5 days on / 5 days off intermittent scheduling): 26 days
- median survival (EMT6 tumors; daily oral 10 mg/kg, control 22 days): 22.5 days
- in vitro sensitivity (MC-38 cells): resistant
- ADCC mediated depletion of primary leukemia cells by rituximab ([1]; in presence of PBMCs, 48 h): enhances
- enhanced ADCC effect in absence of NK cells ([1]; purified CLL cells with rituximab, no NK cells): not observed
- CR [@ end of study, number of mice] (MC38 tumors): 0/5
- Response [@ d20, number of mice] (MC38 tumors): 2/5
- inhibition of CDK2 (CDK2): no inhibition
- in vitro sensitivity (EMT6 cells): resistant
- reduction of phosphorylation of STAT1^S727 [2]: 60%
- exposure and bioavailability (F) after p.o. dosing (Mouse pharmacokinetics): Excellent exposure and bioavailability
- plasma concentration 24 h after dosing relative to the CDK8 IC50 (Mouse pharmacokinetics; 25 mg/kg p.o.): around 100 fold
- clearance (Mouse pharmacokinetics; i.v. administration): 14 % QH
- inhibition of CDK7 (CDK7): no inhibition
- median survival advantage compared to vehicle-treated animals (B16-F10-luc2 melanoma): 4 days
- tolerability (body weight) (B16-F10-luc2 melanoma): well tolerated with minimal effect on body weight
- tumor growth inhibition (TGI) (B16-F10-luc2 melanoma; day 23): 94%
- tumor growth inhibition (TGI) (B16-F10-luc2 melanoma; day 29): 88%
- mice surviving until day 42 (B16-F10-luc2 melanoma; all control mice sacrificed by day 32): 2/10
- inhibition of CDK9 (CDK9): no inhibition
- IC50 (CDK19): < 1000 nM
- inhibition of CDK1 (CDK1): no inhibition
- inhibition of CDK4 (CDK4): no inhibition
- perforin levels in the supernatant [3]: increased perforin levels
- increase of the proportion of granzyme B-positive NK cells [4]: approximately 4 fold
- metabolic stability in vitro and in vivo (Metabolic stability): higher metabolic stability
